Measured values reported in ChEMBL document CHEMBL1148397, “Synthesis and biological evaluation of 2,3,5-substituted [1,2,4]thiadiazoles as allosteric modulators of adenosine receptors” (J Med Chem, 2004).

Legend:
[1] = target: T1, Adenosine receptor A1 (Homo sapiens) (UniProt P30542); experiment: Percent remaining of radioligand [3H]DPCPX binding to human adenosine A1 receptor at 10 uM
T1 sequence (whole entry): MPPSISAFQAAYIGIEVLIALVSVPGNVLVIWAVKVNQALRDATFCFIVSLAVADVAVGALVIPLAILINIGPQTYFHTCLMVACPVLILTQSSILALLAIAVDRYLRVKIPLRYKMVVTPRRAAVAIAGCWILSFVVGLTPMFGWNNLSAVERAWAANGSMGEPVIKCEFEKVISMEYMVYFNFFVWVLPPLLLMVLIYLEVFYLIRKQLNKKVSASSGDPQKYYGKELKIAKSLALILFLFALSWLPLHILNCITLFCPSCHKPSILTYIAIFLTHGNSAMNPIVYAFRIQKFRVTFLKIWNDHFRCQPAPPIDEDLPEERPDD
How it was run: (§1)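 CHO human A1 receptor membranes (40 μg protein, 2 IU/mL adenosine deaminase) incubated 60 min at 25 °C in Tris-HCl with ~1.6 nM [3H]DPCPX and a fixed compound concentration. Nonspecific binding defined with 10 μM CPA. Filtration on GF/B, scintillation counting. Reported as % specific binding remaining (control 100%, nonspecific 0%). Means of 2–3 experiments in duplicate.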

[2] = target: T1, Adenosine receptor A1 (Homo sapiens); experiment: Percent remaining of radioligand [3H]DPCPX binding to human adenosine A1 receptor at 1 uM; how it was run: as §1
[3] = target: T1, Adenosine receptor A1 (Homo sapiens); experiment: Percent remaining of radioligand [3H]CCPA binding to human adenosine A1 receptor at 10 uM
How it was run: (§2)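 Radioligand displacement: CHO human A1 receptor membranes (40 μg protein, 2 IU/mL adenosine deaminase) with ~1.0 nM [3H]CCPA plus fixed or increasing compound, 60 min at 25 °C in Tris-HCl. Nonspecific binding defined with 10 μM DPCPX. Ice-cold dilution, GF/B filtration, scintillation counting. Results as % specific binding, control 100%. Means of 2–3 experiments in duplicate.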

[4] = target: T1, Adenosine receptor A1 (Homo sapiens); experiment: Association constant for [3H]DPCPX binding to human adenosine A1 receptor plus or minus compound (10 uM); appt1/2 = 3.85 min
How it was run: (§3)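 Membranes from CHO cells expressing recombinant human A1 receptor (40 μg protein) preincubated 30 min at 25 °C with compound. Association started by adding [3H]DPCPX (0.34–0.36 nM), stopped at time points by rapid dilution, then filtered on GF/B and washed with ice-cold buffer. Membranes carry 2 IU/mL adenosine deaminase.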

Adenosine receptor A1 [5] = target: T2, Adenosine receptor A1 (Homo sapiens, UniProt P30542); experiment: Effective concentration for displacement of [3H]-CCPA from human adenosine A1 receptor after 60 min; how it was run: as §2
T2 sequence (P30542 whole entry): T1 sequence (whole entry)

[6] = target: T1, Adenosine receptor A1 (Homo sapiens); experiment: Dissociation constant for [3H]-CCPA binding to human adenosine A1 receptor plus or minus compound (10 uM); t1/2 = 5.37 min
[7] = target: T1, Adenosine receptor A1 (Homo sapiens); experiment: Dissociation constant for [3H]DPCPX binding to human adenosine A1 receptor plus or minus compound (10 uM); t1/2 = 6.61 min
[8] = target: T1, Adenosine receptor A1 (Homo sapiens); experiment: Association constant for [3H]DPCPX binding to human Adenosine A1 receptor plus or minus compound (7 uM); appt1/2 = 1.77 min.; how it was run: as §3
[9] = target: T1, Adenosine receptor A1 (Homo sapiens); experiment: Dissociation constant for [3H]DPCPX binding to human adenosine A1 receptor plus or minus compound (7 uM); t1/2 = 5.27 min.
[10] = target: T1, Adenosine receptor A1 (Homo sapiens); experiment: Dissociation constant for [3H]CCPA binding to human adenosine A1 receptor plus or minus compound (7 uM); t1/2 = 6.48 min.
Adenosine receptor A1 [11] = target: T2, Adenosine receptor A1; experiment: Effective concentration for displacement of [3H]CCPA from human A1 adenosine receptor after 60 min; how it was run: as §2

| SMILES | Remaining [1] | Remaining [2] | Remaining [3] | further results |
| --- | --- | --- | --- | --- |
| CC/N=c1\nc(-c2ccccc2)n(-c2ccccc2)s1 | 114% | 103% | 6% | – |
| CC/N=c1\nc(-c2ccccc2)n(-c2cccc(Cl)c2)s1 | 86% | 101% | 39% | – |
| CC/N=c1\nc(-c2ccccc2)n(-c2ccc(C)cc2)s1 | 105% | 101% | 28% | – |
| CC/N=c1\nc(-c2ccccc2)n(-c2ccc(OC)cc2)s1 | 120% | 103% | 24% | – |
| C/N=c1\nc(-c2ccccc2)n(-c2cccc(Cl)c2)s1 | 108% | 96% | 35% | – |
| C/N=c1\nc(-c2ccccc2)n(-c2ccccc2)s1 | 149% | 104% | 10% | kon [4]: 3.5e+06 M⁻¹ s⁻¹; EC50 (Adenosine receptor A1 [5]): 2800 nM; k off [6]: 0.00217 s⁻¹; k off [7]: 0.00184 s⁻¹ |
| C/N=c1\nc(-c2ccccc2)n(-c2ccc(OC)cc2)s1 | 132% | 103% | 24% | kon [8]: 1.98e+07 M⁻¹ s⁻¹; k off [9]: 0.00217 s⁻¹; EC50 (Adenosine receptor A1 [5]): 2400 nM; k off [10]: 0.00184 s⁻¹ |
| C/N=c1\nc(-c2ccccc2)n(-c2ccc(Cl)c(Cl)c2)s1 | 111% | 94% | 33% | – |
| CC/N=c1\nc(-c2ccc(Cl)cc2)n(-c2ccc(Cl)cc2)s1 | 84% | 95% | 24% | – |
| CC/N=c1\nc(-c2ccccc2)n(-c2ccc(Cl)cc2)s1 | 109% | 104% | 30% | – |
| CC/N=c1\nc(-c2ccc(C)cc2)n(-c2ccc(C)cc2)s1 | 61% | 100% | 32% | EC50 (Adenosine receptor A1 [5]): 1600 nM |
| C/N=c1\nc(-c2ccc(Cl)cc2)n(-c2ccc(Cl)cc2)s1 | 119% | 93% | 20% | – |
| C/N=c1\nc(-c2ccc(Cl)cc2)n(-c2ccccc2)s1 | 119% | 106% | 15% | – |
| C/N=c1\nc(-c2cccc(Cl)c2)n(-c2cccc(Cl)c2)s1 | 93% | 96% | 36% | – |
| CC/N=c1\nc(-c2ccccc2)n(-c2ccc(Cl)c(Cl)c2)s1 | 90% | 100% | 35% | – |

Second part, led by results:

| Remaining [1] | Remaining [2] | Remaining [3] | SMILES | further results |
| --- | --- | --- | --- | --- |
| 126% | 94% | 33% | C/N=c1\nc(-c2ccccc2)n(-c2ccc(Cl)cc2)s1 | – |
| 114% | 100% | 35% | C/N=c1\nc(-c2ccc(OC)cc2)n(-c2ccccc2)s1 | – |
| 97% | 104% | 20% | C/N=c1\nc(-c2ccc(C)cc2)n(-c2ccc(C)cc2)s1 | – |
| 68% | 87% | 225% | Cc1sc(N)c(C(=O)c2cccc(C(F)(F)F)c2)c1C | – |
| 109% | 99% | 5% | C/N=c1\nc(-c2ccccc2)n(-c2cccc(C)c2)s1 | EC50 (Adenosine receptor A1 [11]): 640 nM |
| 75% | 98% | 6% | CC/N=c1\nc(-c2ccccc2)n(-c2cccc(C)c2)s1 | – |
| 123% | 99% | 31% | C/N=c1\nc(-c2ccccc2)n(-c2ccc(C)cc2)s1 | – |
